Reference: ChEMBL document CHEMBL1138555, “N-acylated and N,N'-diacylated imidazolidine-2-thione derivatives and N,N'-diacylated tetrahydropyrimidine-2(1H)-thione analogues: synthesis and antiproliferative activity” (Eur J Med Chem, 2009)

Assays:
HOP-62 = test: Growth inhibition of human HOP62 cells after 48 hrs by sulforhodamine B assay; type: functional; conditions: HOP-62, 48 h
Procedure, shortened: (§1)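 NCI screen panel. Five 10-fold concentrations from 10^-4 to 10^-8 M. Exposure for the last 48 h of a 72 h incubation. Growth estimated by sulforhodamine B protein assay. GI50 is the concentration giving 50% growth inhibition. Where that level was not reached or was exceeded, the value is given as above or below the highest or lowest concentration tested.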

[1] = Growth inhibition of human […] cells after 48 hrs by sulforhodamine B assay; type: functional; procedure, shortened: as §1
[2] = Growth inhibition of human Hs 578T cells after 48 hrs by sulforhodamine B assay; type: functional; procedure, shortened: as §1
ACHN = test: Growth inhibition of human ACHN cells after 48 hrs by sulforhodamine B assay; type: functional; procedure, shortened: as §1
OVCAR-3 = test: Growth inhibition of human OVCAR-3 cells after 48 hrs by sulforhodamine B assay; type: functional; conditions: OVCAR-3, 48 h; procedure, shortened: as §1
M14 = test: Growth inhibition of human M14 cells after 48 hrs by sulforhodamine B assay; type: functional; conditions: M14, 48 h; procedure, shortened: as §1
Malme-3M = test: Growth inhibition of human MALME-3M cells after 48 hrs by sulforhodamine B assay; type: functional; procedure, shortened: as §1
A549 = test: Growth inhibition of human A549 cells after 48 hrs by sulforhodamine B assay; type: functional; conditions: A549, 48 h; procedure, shortened: as §1
MCF7 = test: Growth inhibition of human MCF7 cells after 48 hrs by sulforhodamine B assay; type: functional; conditions: MCF7, 48 h; procedure, shortened: as §1
HCC 2998 = test: Growth inhibition of human HCC2998 cells after 48 hrs by sulforhodamine B assay; type: functional; conditions: HCC 2998, 48 h; procedure, shortened: as §1
TK-10 = test: Growth inhibition of human TK10 cells after 48 hrs by sulforhodamine B assay; type: functional; conditions: TK-10, 48 h
Procedure, shortened: (§2)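 NCI in vitro panel screen. Compounds tested at five 10-fold dilutions, 10^-4 to 10^-8 M. Cells in 96-well plates were exposed for the last 48 h of a 72 h incubation. Viability/growth was read by sulforhodamine B protein assay. GI50 is the concentration giving 50% growth inhibition. Values beyond the tested range are reported as greater or less than the maximum or minimum concentration.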

OVCAR-8 = test: Growth inhibition of human OVCAR8 cells after 48 hrs by sulforhodamine B assay; type: functional; conditions: OVCAR-8, 48 h; procedure, shortened: as §1
EKVX = test: Growth inhibition of human EKVX cells after 48 hrs by sulforhodamine B assay; type: functional; procedure, shortened: as §1
LOX IMVI = test: Growth inhibition of human LOXIMVI cells after 48 hrs by sulforhodamine B assay; type: functional; procedure, shortened: as §1
SK-OV-3 = test: Growth inhibition of human SKOV3 cells after 48 hrs by sulforhodamine B assay; type: functional; conditions: SK-OV-3, 48 h; procedure, shortened: as §1
UACC-62 = test: Growth inhibition of human UACC62 cells after 48 hrs by sulforhodamine B assay; type: functional; conditions: UACC-62, 48 h; procedure, shortened: as §2
MDA-MB-231 = test: Growth inhibition of human MDA-MB-231 cells after 48 hrs by sulforhodamine B assay; type: functional; conditions: MDA-MB-231, 48 h; procedure, shortened: as §1
IGROV-1 = test: Growth inhibition of human IGROV1 cells after 48 hrs by sulforhodamine B assay; type: functional; conditions: IGROV-1, 48 h; procedure, shortened: as §1
KM12 = test: Growth inhibition of human KM12 cells after 48 hrs by sulforhodamine B assay; type: functional; conditions: KM12, 48 h; procedure, shortened: as §1
BT-549 = test: Growth inhibition of human BT549 cells after 48 hrs by sulforhodamine B assay; type: functional; conditions: BT-549, 48 h; procedure, shortened: as §1
786-0 = test: Growth inhibition of human 786-0 cells after 48 hrs by sulforhodamine B assay; type: functional; conditions: 786-0, 48 h; procedure, shortened: as §1
HCT-116 = test: Growth inhibition of human HCT116 cells after 48 hrs by sulforhodamine B assay; type: functional; conditions: HCT-116, 48 h; procedure, shortened: as §1
MDA-MB-435 = test: Growth inhibition of human MDA-MB-435 cells after 48 hrs by sulforhodamine B assay; type: functional; conditions: MDA-MB-435, 48 h; procedure, shortened: as §1
MT4 = test: Antiproliferative activity against human MT4 cells assessed as reduction of growth by MTT assay; type: functional, cell-based
Procedure, shortened: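 MT-4 lymphoblastoid T cells (ATCC) in RPMI 1640 with 10% FCS, penicillin/streptomycin, checked for mycoplasma. 1 × 10⁴ mock-infected cells per well with serial dilutions from a 100 mM DMSO stock. Incubated 4 days at 37 °C, viable cells counted by MTT. IC50 versus untreated controls by linear regression. Mean of three separate experiments.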

SK-MEL-2 = test: Growth inhibition of human SK-MEL-2 cells after 48 hrs by sulforhodamine B assay; type: functional; conditions: SK-MEL-2, 48 h; procedure, shortened: as §1
SF-295 = test: Growth inhibition of human SF295 cells after 48 hrs by sulforhodamine B assay; type: functional; conditions: SF-295, 48 h; procedure, shortened: as §1
SF-268 = test: Growth inhibition of human SF268 cells after 48 hrs by sulforhodamine B assay; type: functional; conditions: SF-268, 48 h; procedure, shortened: as §1
COLO 205 = test: Growth inhibition of human COLO205 cells after 48 hrs by sulforhodamine B assay; type: functional; conditions: COLO 205, 48 h; procedure, shortened: as §1
MOLT-4 = test: Growth inhibition of human MOLT4 cells after 48 hrs by sulforhodamine B assay; type: functional; conditions: MOLT-4, 48 h; procedure, shortened: as §1
SNB-19 = test: Growth inhibition of human SNB19 cells after 48 hrs by sulforhodamine B assay; type: functional; conditions: SNB-19, 48 h; procedure, shortened: as §2
NCI-H522 = test: Growth inhibition of human NCI-H522 cells after 48 hrs by sulforhodamine B assay; type: functional; conditions: NCI-H522, 48 h; procedure, shortened: as §1
NCI-H226 = test: Growth inhibition of human NCI-H226 cells after 48 hrs by sulforhodamine B assay; type: functional; conditions: NCI-H226, 48 h; procedure, shortened: as §1
A498 = test: Growth inhibition of human A498 cells after 48 hrs by sulforhodamine B assay; type: functional; conditions: A498, 48 h; procedure, shortened: as §1
SN12C = test: Growth inhibition of human SN12C cells after 48 hrs by sulforhodamine B assay; type: functional; procedure, shortened: as §2
HOP-92 = test: Growth inhibition of human HOP92 cells after 48 hrs by sulforhodamine B assay; type: functional; conditions: HOP-92, 48 h; procedure, shortened: as §1
OVCAR-4 = test: Growth inhibition of human OVCAR4 cells after 48 hrs by sulforhodamine B assay; type: functional; conditions: OVCAR-4, 48 h; procedure, shortened: as §1
PC-3 = test: Growth inhibition of human PC3 cells after 48 hrs by sulforhodamine B assay; type: functional; conditions: PC-3, 48 h; procedure, shortened: as §1
RXF 393 = test: Growth inhibition of human RXF393 cells after 48 hrs by sulforhodamine B assay; type: functional; conditions: RXF 393, 48 h; procedure, shortened: as §1
NCI-H322M = test: Growth inhibition of human NCI-H322M cells after 48 hrs by sulforhodamine B assay; type: functional; procedure, shortened: as §1
HCT-15 = test: Growth inhibition of human HCT15 cells after 48 hrs by sulforhodamine B assay; type: functional; conditions: HCT-15, 48 h; procedure, shortened: as §1
UACC-257 = test: Growth inhibition of human UACC257 cells after 48 hrs by sulforhodamine B assay; type: functional; conditions: UACC-257, 48 h; procedure, shortened: as §2
MDA-N = test: Growth inhibition of human MDA-N cells after 48 hrs by sulforhodamine B assay; type: functional
Procedure, shortened: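 NCI screen panel. Five 10-fold concentrations from 10^-4 to 10^-8 M. Exposure for the last 48 h of a 72 h incubation. Growth estimated by sulforhodamine B protein assay. Where that level was not reached or was exceeded, the value is given as above or below the highest or lowest concentration tested.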

## O=C(c1ccco1)N1CCN(C(=O)c2ccco2)C1=S
HOP-62
  GI50: 8.7 µM
[1]
  GI50: 2 µM
[2]
  GI50: 6.8 µM
ACHN
  GI50: 4.7 µM
OVCAR-3
  GI50: 2.7 µM
M14
  GI50: 7.7 µM
Malme-3M
  GI50: 3.7 µM
A549
  GI50: 9.8 µM
MCF7
  GI50: 3 µM
HCC 2998
  GI50: 12.4 µM
TK-10
  GI50: 6.3 µM
OVCAR-8
  GI50: 8.8 µM
EKVX
  GI50: 13.4 µM
LOX IMVI
  GI50: 3.4 µM
SK-OV-3
  GI50: 16 µM
UACC-62
  GI50: 3.2 µM
MDA-MB-231
  GI50: 12.2 µM
IGROV-1
  GI50: 6.7 µM
KM12
  GI50: 4 µM
BT-549
  GI50: 4.6 µM
786-0
  GI50: 3.3 µM
HCT-116
  GI50: 7.3 µM
MDA-MB-435
  GI50: 4 µM
MT4
  IC50: 7.4 µM
SK-MEL-2
  GI50: 14.2 µM
SF-295
  GI50: 16.9 µM
SF-268
  GI50: 2.7 µM
COLO 205
  GI50: 9.4 µM
MOLT-4
  GI50: 0.3 µM
SNB-19
  GI50: 25.4 µM
NCI-H522
  GI50: 3.1 µM
NCI-H226
  GI50: 28.7 µM
A498
  GI50: 16.6 µM
SN12C
  GI50: 3.5 µM
HOP-92
  GI50: 12.7 µM
OVCAR-4
  GI50: 15.6 µM
PC-3
  GI50: 3.9 µM
RXF 393
  GI50: 3.6 µM
NCI-H322M
  GI50: 15.7 µM
HCT-15
  GI50: 4.1 µM
UACC-257
  GI50: 4.6 µM
MDA-N
  GI50: 5 µM

## COc1cc(C(=O)N2CCN(C=O)C2=S)cc(OC)c1OC
HOP-62
  GI50: 20 µM
[1]
  GI50: 7.3 µM
[2]
  GI50: 27.6 µM
ACHN
  GI50: 20.1 µM
OVCAR-3
  GI50: 16.9 µM
M14
  GI50: 20.6 µM
Malme-3M
  GI50: 24.3 µM
A549
  GI50: 33.2 µM
MCF7
  GI50: 5.5 µM
HCC 2998
  GI50: 19.8 µM
TK-10
  GI50: 17.1 µM
OVCAR-8
  GI50: 24 µM
EKVX
  GI50: 31.8 µM
LOX IMVI
  GI50: 16.4 µM
SK-OV-3
  GI50: 21.9 µM
UACC-62
  GI50: 15.8 µM
MDA-MB-231
  GI50: 21.5 µM
IGROV-1
  GI50: 21.9 µM
KM12
  GI50: 14.4 µM
BT-549
  GI50: 25 µM
786-0
  GI50: 12.7 µM
HCT-116
  GI50: 35.6 µM
MDA-MB-435
  GI50: 15.5 µM
MT4
  IC50: 13 µM
SK-MEL-2
  GI50: 19.9 µM
SF-295
  GI50: 29.3 µM
SF-268
  GI50: 21.4 µM
COLO 205
  GI50: 20.2 µM
MOLT-4
  GI50: 29.4 µM
SNB-19
  GI50: 28.5 µM
NCI-H522
  GI50: 5.8 µM
NCI-H226
  GI50: 35.9 µM
A498
  GI50: 20.5 µM
SN12C
  GI50: 20.2 µM
HOP-92
  GI50: 9.3 µM
OVCAR-4
  GI50: 24.1 µM
PC-3
  GI50: 22.2 µM
RXF 393
  GI50: 16.1 µM
NCI-H322M
  GI50: 24.8 µM
HCT-15
  GI50: 25.6 µM
UACC-257
  GI50: 19.9 µM
MDA-N
  GI50: 17.9 µM

## COc1cc(C(=O)N2CCN(C(=O)c3cc(OC)c(OC)c(OC)c3)C2=S)cc(OC)c1OC
HOP-62
  GI50: 15.2 µM
[1]
  GI50: 3.7 µM
[2]
  GI50: 24.7 µM
ACHN
  GI50: 17.8 µM
OVCAR-3
  GI50: 15.2 µM
M14
  GI50: 16.8 µM
Malme-3M
  GI50: 13.4 µM
A549
  GI50: 19.9 µM
MCF7
  GI50: 5.2 µM
HCC 2998
  GI50: 19 µM
TK-10
  GI50: 17 µM
OVCAR-8
  GI50: 21.9 µM
LOX IMVI
  GI50: 15.4 µM
SK-OV-3
  GI50: 20.2 µM
UACC-62
  GI50: 14.9 µM
MDA-MB-231
  GI50: 16.7 µM
IGROV-1
  GI50: 24.7 µM
KM12
  GI50: 14.2 µM
BT-549
  GI50: 17.4 µM
786-0
  GI50: 11.4 µM
HCT-116
  GI50: 18.2 µM
MDA-MB-435
  GI50: 13.1 µM
MT4
  IC50: 7 µM
SK-MEL-2
  GI50: 16.3 µM
SF-295
  GI50: 19 µM
SF-268
  GI50: 11.5 µM
COLO 205
  GI50: 19.4 µM
MOLT-4
  GI50: 23.5 µM
SNB-19
  GI50: 18.5 µM
NCI-H522
  GI50: 3.7 µM
NCI-H226
  GI50: 19.5 µM
A498
  GI50: 17.7 µM
SN12C
  GI50: 17.1 µM
HOP-92
  GI50: 16.1 µM
OVCAR-4
  GI50: 16.9 µM
PC-3
  GI50: 15 µM
RXF 393
  GI50: 14.3 µM
NCI-H322M
  GI50: 17.4 µM
HCT-15
  GI50: 20.2 µM
UACC-257
  GI50: 21.7 µM
MDA-N
  GI50: 15 µM
